Measurements taken from publication PMC9540525 (Cancer, 2022).

What was measured:
[1] = tested on: progastrin‐releasing peptide [pro‐GRP]; assay: Phase 1 study: serum progastrin-releasing peptide; type: in vivo, human; conditions: dose expansion, NENs
[2] = tested on: advanced or unresectable solid tumors, including NENs and R/R NHL; assay: Phase 1 study CC-90011-ST-001: efficacy; type: in vivo, human
Method in brief: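 Phase 1 open-label multicenter study; adults with advanced NENs or R/R NHL. Test compound given orally once weekly in 28-day cycles (expansion: 60 mg); reductions and interruptions of up to 4 weeks allowed. Investigator-assessed response: RECIST 1.1 (solid tumors), IWG (NHL), PCWG3 (neuroendocrine prostate); FDG PET or PET/CT confirmed CR in FDG-avid tumors. Two-sided 95% Clopper–Pearson CIs; Kaplan–Meier medians.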

[3] = tested on: solid tumor cell lines, including small cell lung cancer, and acute myeloid leukemia cell lines; conditions: solid tumor cell lines incl. SCLC, and AML cell lines; cited from earlier work
[4] = dose escalation, cited from earlier work

SMILES: COc1ccc(-c2c(-c3ccc(C#N)c(F)c3)nc(N3CCC(N)CC3)n(C)c2=O)cc1F [CC‐90011]
- patients in whom pro-GRP levels decreased [1]: 15 of 16
- patients with a pro-GRP decrease >30% [1]: 11 of 16
- Best overall response: CR ([2]; dose escalation, n = 50): 1 (2.0) no. (%)
- Best overall response: NE ([2]; dose escalation, n = 50): 4 (8.0) no. (%)
- Best overall response: PD ([2]; dose escalation, n = 50): 22 (44.0) no. (%)
- Best overall response: PR ([2]; dose escalation, n = 50): 1 (2.0) no. (%)
- Best overall response: SD ([2]; dose escalation, n = 50): 22 (44.0) no. (%)
- Best overall response: SD ≥4 months ([2]; dose escalation, n = 50): 8 (16.0) no. (%)
- CBR [95% CI] ([2]; dose escalation, n = 50): 20 [10.0–33.7] %
- ORR [95% CI] ([2]; dose escalation, n = 50): 4 [0.5–13.7] %
- mOS [95% CI] ([2]; dose escalation, n = 50): 7.8 [6.1–20.1] months
- mPFS [95% CI] ([2]; dose escalation, n = 50): 3.4 [1.7–3.7] months
- patients with NENs with SD lasting ≥6 months / >6 months ([2]; dose escalation, grade ≥2 NENs): seven
- treatment cycle in which the patient with CR was still ongoing ([2]; dose escalation, one patient with R/R MZL, as of April 2022): 58 cycle
- patients with bronchial NENs with SD after nine or more cycles ([2]; dose expansion): three
- Best overall response: CR ([2]; dose expansion, n=19): 0 (0.0) no. (%)
- Best overall response: NE ([2]; dose expansion, n=19): 2 (11.0) no. (%)
- Best overall response: PD ([2]; dose expansion, n=19): 7 (37.0) no. (%)
- Best overall response: PR ([2]; dose expansion, n=19): 0 (0.0) no. (%)
- CBR [95% CI] ([2]; dose expansion, n=19): 37 [16.3–61.6] %
- ORR [95% CI] ([2]; dose expansion, n=19): 0 [0.0–17.6] %
- mOS [95% CI] ([2]; dose expansion, n=19): 15.6 [7.0, NE] months
- mPFS [95% CI] ([2]; dose expansion, n=19): 1.8 [1.1–5.4] months
- treatment cycle in which the patient with SD was still ongoing ([2]; dose expansion, one patient with bronchial NENs, as of April 2022): 46 cycle
- median PFS ([2]; patients with bronchial NENs): 4.6 months
- antiproliferative activity in vitro [3]: has antiproliferative activity in various solid tumor cell lines in vitro
- dose-limiting toxicity [4]: Thrombocytopenia was the only dose‐limiting toxicity reported
- maximum tolerated dose ([4]; once per week): 80 mg
- nontolerated dose ([4]; once per week): 120 mg
- recommended phase 2 dose (RP2D) ([4]; once per week): 60 mg
